Laboratory results from ChEMBL document CHEMBL4229559, “Synthesis toward Bivalent Ligands for the Dopamine D2 and Metabotropic Glutamate 5 Receptors” (J Med Chem, 2018).

Experiments:
D(2) dopamine receptor [1] = biological target: T1, D(2) dopamine receptor (Homo sapiens, UniProt P14416); assay: Displacement of [3H]-Raclopride from recombinant human dopamine D2 receptor expressed in HEK293T cell membranes after 1 hr by liquid scintillation counting
In short: (§1)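 Membranes (20 µg) from HEK293T cells stably expressing D2R, or D2R with mGluR5. Incubated with 2.0 nM [3H]raclopride and unlabeled ligand (0.1 nM-10 µM) for 1 h at 37 °C in 50 mM Tris-HCl pH 7.4 containing NaCl, KCl, MgCl2, CaCl2 and EDTA. Nonspecific binding defined with 1 µM haloperidol. Counted by scintillation; Ki by Cheng-Prusoff; three independent assays.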

D(2) dopamine receptor [2] = biological target: T1, D(2) dopamine receptor; assay: Displacement of [3H]-Raclopride from recombinant human dopamine D2 receptor expressed in HEK293T cell membranes co-expressing mGluR5a (unknown origin) after 1 hr by liquid scintillation counting; in short: as §1
[3] = biological target: T2, Metabotropic glutamate receptor 5 (Homo sapiens, UniProt P41594); assay: Antagonist activity at mGluR5 (unknown origin) expressed in HEK293T cells assessed as inhibition of L-Glu-induced MAPK phosphorylation preincubated for 30 mins followed by agonist stimulation for 10 mins by Western blot analysis; type: functional, cell-based
T2 sequence (P41594 whole entry): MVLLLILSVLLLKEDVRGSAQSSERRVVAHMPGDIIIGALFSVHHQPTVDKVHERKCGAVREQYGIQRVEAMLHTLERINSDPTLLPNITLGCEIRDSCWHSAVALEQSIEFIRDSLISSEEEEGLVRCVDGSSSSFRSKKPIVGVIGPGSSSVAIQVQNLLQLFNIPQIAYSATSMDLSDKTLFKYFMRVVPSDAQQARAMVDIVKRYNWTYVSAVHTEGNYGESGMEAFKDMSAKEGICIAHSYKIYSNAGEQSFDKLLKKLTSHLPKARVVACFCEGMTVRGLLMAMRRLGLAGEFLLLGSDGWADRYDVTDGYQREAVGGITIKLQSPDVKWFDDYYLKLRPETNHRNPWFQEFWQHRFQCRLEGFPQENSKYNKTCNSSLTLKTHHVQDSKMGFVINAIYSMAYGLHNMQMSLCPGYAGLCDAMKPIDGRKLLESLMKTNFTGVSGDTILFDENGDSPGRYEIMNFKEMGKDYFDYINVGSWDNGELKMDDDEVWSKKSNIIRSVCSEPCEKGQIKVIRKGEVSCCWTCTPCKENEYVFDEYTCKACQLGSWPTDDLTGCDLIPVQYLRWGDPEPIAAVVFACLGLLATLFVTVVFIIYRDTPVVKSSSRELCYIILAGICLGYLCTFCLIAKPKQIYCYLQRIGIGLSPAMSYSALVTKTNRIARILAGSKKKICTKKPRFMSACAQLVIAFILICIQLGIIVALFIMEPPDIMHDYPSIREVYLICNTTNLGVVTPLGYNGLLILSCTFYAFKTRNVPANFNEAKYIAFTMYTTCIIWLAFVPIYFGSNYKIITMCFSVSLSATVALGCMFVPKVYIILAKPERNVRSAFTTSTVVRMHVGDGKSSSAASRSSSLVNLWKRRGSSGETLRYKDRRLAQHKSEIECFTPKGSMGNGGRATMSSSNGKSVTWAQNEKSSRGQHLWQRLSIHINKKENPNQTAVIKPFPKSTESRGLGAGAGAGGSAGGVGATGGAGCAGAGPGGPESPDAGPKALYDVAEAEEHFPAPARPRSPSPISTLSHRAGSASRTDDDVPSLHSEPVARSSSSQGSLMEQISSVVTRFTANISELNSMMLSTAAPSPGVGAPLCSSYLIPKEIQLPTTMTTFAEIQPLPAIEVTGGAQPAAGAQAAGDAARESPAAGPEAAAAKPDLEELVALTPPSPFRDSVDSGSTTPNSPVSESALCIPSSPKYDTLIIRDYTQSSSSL
In short: (§2)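 Cells stably expressing mGluR5 alone or with D2R, seeded at 400,000 per well, serum-starved overnight at about 70% confluence. Ligand pretreatment at 1 nM-10 µM for 30 min at 37 °C, then 10 µM L-glutamate for 7-10 min. RIPA lysates run on western blot; phospho-p44/42 MAPK signal normalized to total p44/42 MAPK. Mean ± SEM of three independent experiments.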

D(2) dopamine receptor [4] = biological target: T1, D(2) dopamine receptor; assay: Agonist activity at human dopamine D2 receptor expressed in HEK293T cells assessed as reduction in forskolin-induced cAMP accumulation preincubated for 15 mins followed by forskolin addition by GloSensor-based assay; type: functional, cell-based
[5] = biological target: T3, D(2) dopamine receptor/Metabotropic glutamate receptor 5 (Homo sapiens, UniProt P14416+P41594); assay: Agonist activity at human dopamine D2 receptor /mGluR5a (unknown origin) expressed in HEK293T cells assessed as reduction in forskolin-induced cAMP accumulation preincubated for 15 mins followed by forskolin addition by GloSensor-based assay; type: functional, cell-based
T3 sequence (P14416 whole entry): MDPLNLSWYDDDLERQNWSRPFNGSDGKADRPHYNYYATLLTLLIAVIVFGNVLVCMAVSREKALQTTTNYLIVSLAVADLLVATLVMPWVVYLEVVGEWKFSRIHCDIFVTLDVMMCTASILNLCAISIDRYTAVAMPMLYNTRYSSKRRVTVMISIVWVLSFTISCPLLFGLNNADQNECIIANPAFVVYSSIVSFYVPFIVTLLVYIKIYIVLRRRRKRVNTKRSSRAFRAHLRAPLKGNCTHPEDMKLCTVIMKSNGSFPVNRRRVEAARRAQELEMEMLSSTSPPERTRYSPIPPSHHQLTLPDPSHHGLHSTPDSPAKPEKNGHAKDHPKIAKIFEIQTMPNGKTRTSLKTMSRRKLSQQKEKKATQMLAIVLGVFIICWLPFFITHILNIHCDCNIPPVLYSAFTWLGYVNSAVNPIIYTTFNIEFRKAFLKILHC
T3 sequence (P41594 whole entry): as the sequence (P41594 whole entry) above

[6] = biological target: T2, Metabotropic glutamate receptor 5; assay: Displacement of [3H]MPEP from recombinant mGluR5 (unknown origin) expressed in HEK293T cell membranes after 1 hr by liquid scintillation counting
In short: (§3)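 Membranes (20 µg) from cells stably expressing mGluR5, with or without D2R. Incubated with 3.0 nM [3H]MPEP and unlabeled ligand (0.1 nM-100 µM) in 50 mM Tris-HCl/2 mM MgCl2, pH 7.4, for 1 h at 25 °C. Nonspecific binding defined with 10 µM MPEP. Filtration and scintillation counting; Ki via Cheng-Prusoff; three independent assays in duplicate.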

[7] = biological target: T2, Metabotropic glutamate receptor 5; assay: Displacement of [3H]MPEP from recombinant mGluR5a (unknown origin) expressed in HEK293T cell membranes co-expressing human dopamine D2 receptor after 1 hr by liquid scintillation counting; in short: as §3
[8] = biological target: T3, D(2) dopamine receptor/Metabotropic glutamate receptor 5; assay: Antagonist activity at human dopamine D2 receptor /mGluR5a (unknown origin) expressed in HEK293T cells assessed as inhibition of L-Glu-induced MAPK phosphorylation preincubated for 30 mins followed by agonist stimulation for 10 mins by Western blot analysis; type: cell-based; in short: as §2

T1 sequence (P14416 whole entry): as the sequence (P14416 whole entry) above

SMILES	Ki (D(2) dopamine receptor [1])	Ki (D(2) dopamine receptor [2])	IC50 [3]	EC50 (D(2) dopamine receptor [4]; read-out: EC50)	EC50 ([5]; read-out: EC50)	Ki [6]	Ki [7]	IC50 [8]	EC50 (D(2) dopamine receptor [4])	EC50 [5]
COc1cc(CN2CCN(c3ccccc3OC)CC2)ccc1OCc1cn(CCOCCOCCOCCOCCOCCNC(=O)COc2cccc(C#Cc3csc(C)n3)c2)nn1	352 nM	186 nM	900 nM	–	–	–	–	–	–	–
CCCN(CCc1ccc(NC(=O)CCc2cn(CCCCCCNC(=O)COc3cncc(C#Cc4csc(C)n4)c3)nn2)cc1)C1CCc2c(O)cccc2C1 (stereo unspecified)	295 nM	142 nM	1600 nM	7.6 nM	20 nM	–	–	–	–	–
COc1cc(CN2CCN(c3ccccc3OC)CC2)ccc1OCc1cn(CCCCCCCCN(C)CCCCCNC(=O)COc2cccc(C#Cc3csc(C)n3)c2)nn1	147 nM	94 nM	240 nM	–	–	–	–	–	–	–
COc1cc(CN2CCN(c3ccccc3OC)CC2)ccc1OCc1cn(CCCCCCCCCCN(C)CCCCCNC(=O)COc2cccc(C#Cc3csc(C)n3)c2)nn1	398 nM	252 nM	310 nM	–	–	–	–	–	–	–
CCCN(CCc1ccc(NC(=O)CCc2cn(CCCCCCCCN(C)CCCCCNC(=O)COc3cncc(C#Cc4csc(C)n4)c3)nn2)cc1)C1CCc2c(O)cccc2C1 (stereo unspecified)	50 nM	13 nM	170 nM	3.3 nM	1.5 nM	2300 nM	1100 nM	620 nM	–	–
C#CCCC(=O)Nc1ccc(CCN(CCC)C2CCc3c(O)cccc3C2)cc1 (stereo unspecified)	17 nM	19 nM	–	3 nM	6.5 nM	–	–	–	–	–
COc1cc(CN2CCN(c3ccccc3OC)CC2)ccc1OCc1cn(CCCCCCCCCCN(C)CCCCCNC(=O)COc2cncc(C#Cc3csc(C)n3)c2)nn1	303 nM	115 nM	450 nM	–	–	–	–	–	–	–
Cc1nc(C#Cc2cncc(OCC(=O)NCCCCCN(C)CCCCCCCCN=[N+]=[N-])c2)cs1	–	–	2600 nM	–	–	5800 nM	5700 nM	4500 nM	–	–
CCCN(CCc1ccc(NC(=O)CCc2cn(CCCCCCCCCCN(C)CCCCCNC(=O)COc3cncc(C#Cc4csc(C)n4)c3)nn2)cc1)C1CCc2c(O)cccc2C1 (stereo unspecified)	79 nM	171 nM	320 nM	5.5 nM	32 nM	–	–	–	–	–
COc1cc(CN2CCN(c3ccccc3OC)CC2)ccc1OCc1cn(CCCCCCCCN(C)CCCCCNC(=O)COc2cncc(C#Cc3csc(C)n3)c2)nn1	132 nM	45 nM	110 nM	–	–	1000 nM	1300 nM	1800 nM	–	–
COc1cc(CN2CCN(c3ccccc3OC)CC2)ccc1OCc1cn(CCOCCOCCOCCNC(=O)COc2cccc(C#Cc3csc(C)n3)c2)nn1	438 nM	251 nM	1200 nM	–	–	–	–	–	–	–
C#CCOc1ccc(CN2CCN(c3ccccc3OC)CC2)cc1OC	77 nM	69 nM	–	–	–	–	–	–	Not Active	Not Active
